Compounds with a hit are over-represented: about 1.3% of the library has one in this group of screens.
Tb MetRS inh – T. brucei MetRS inhibitors, primary screen, biochemical, luminescence; purified T. brucei MetRS, ATP depletion, Kinase-Glo luminescence; inhibition, % at 11.9 µM; actives 0.4% (n = 360,000);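 active = inhibition above a per-plate cutoff of the control wells' mean inhibition plus 3 SD, cut at about 5.5% in these data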;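 note: 0% = DMSO wells median and 100% = median of wells with control inhibitor compound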
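assay system = parasite MetRS enzyme | timing = 15 min preincubation, 2 h reaction, all 25 °C | evaluation = percent inhibition relative to median high and low control wells | medium = HEPES buffer containing pyrophosphatase, BSA, spermine, DTT | compound = single dose, 11.9 µM final nominal, 0.9% final DMSO | detection = Kinase-Glo luminescence, ATP depletion format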
HCV core dimer – inhibitors of HCV core protein dimerization, primary screen, biochemical, TR-FRET, high-throughput. TR-FRET GST/Flag-core106 dimerization, 1536-well. inhibition, % at 5 µM. actives 0.33% (n = 300,000). AID 1899, 2009;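 active = inhibition above the mean of all tested compounds plus 3 SD, set per screening campaign, cut at about 45% in these data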
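Material: GST/Flag-tagged HCV core106 proteins. Incubation: 4 h, 22.5 °C incubation. Read-out basis: inhibition (%) from 671 over 617 nm ratio. Measured by: TR-FRET, excitation 340 nm, emission 617 and 671 nm.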
Hep lipid drop – inhibitors of hepatocyte lipid droplet formation, primary screen, imaging, high-throughput imaging, BODIPY stain; AML12 mouse hepatocytes, oleate lipid droplets; inhibition, % at 6.5 µM; actives 0.4% (n = 240,000);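 active = lipid droplet intensity inhibited by at least 50%, with more than 500 cells counted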
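Test system: AML12 mouse liver cells; schedule: overnight exposure; technique: high-content imaging of BODIPY-stained droplets and DAPI nuclei; read-out: % inhibition of corrected integrated BODIPY droplet signal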
HCV NS3 hel inh – inhibitors of HCV NS3 helicase, primary screen, biochemical, Cy5 molecular beacon fluorescence; Hepatitis C virus NS3 helicase; NS3 helicase DNA unwinding; inhibition, % at 10.9 µM; actives 0.56% (n = 290,000); AID 1800, 2009;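 active = inhibition above the mean of all tested compounds plus 3 SD, set per campaign, cut at about 35% in these data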;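 note: 0% = DMSO wells and 100% = thioflavine S control wells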
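Assay system: hepatitis C virus NS3 helicase domain fragment enzyme. Also added: annealed dual-labelled DNA beacon duplex, ATP-started. Timing: 1 h reaction at 25 °C, ATP-initiated. Technique: Cy5 fluorescence at 0 and 60 min, beacon hairpin quenching. Evaluation: % inhibition of unwinding. Replication: one well per compound.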
TbMetRS confirm – T. brucei MetRS inhibitors, confirmation, biochemical, luminescence; AID 624412, 2012; inhibition, % at 11.9 µM; shares compounds with Tb MetRS inh; actives 93% (n = 1,400); T. brucei MetRS enzyme, luminescence (ATP depletion); in the data active = inhibition above about 7%
Jurkat tox – Jurkat T cell cytotoxicity, cytotoxicity control for T. brucei MetRS inhibitor project, luminescence, high throughput | shares compounds with Tb MetRS inh | Jurkat cells viability, ATP luminescence | inhibition, % at 8.3 µM | actives 12% (n = 1,400); in the data active = inhibition above about 15%;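 note: 0% = vehicle and 100% = reference inhibitor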
TbMetRS FP orth – T. brucei MetRS inhibitors, orthogonal assay for T. brucei MetRS inhibitor project, biochemical, fluorescence polarization. shares compounds with Tb MetRS inh. purified T. brucei MetRS. inhibition, % at 11.9 µM. actives 44% (n = 1,400); in the data active = inhibition above about 17%;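 note: 0% = vehicle wells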
Active calls of the source: *; ? = inconclusive; / = not tested or not shown.

SMILES | Tb MetRS inh | HCV core dimer | Hep lipid drop | HCV NS3 hel inh | TbMetRS confirm | Jurkat tox | TbMetRS FP orth
O=C(C(=O)N1CCN(c2ccccc2)CC1)c1c[nH]c2ccccc12 | 6.7* | 0 | -3 | -11 | 13* | 4 | 3
COC(=O)C[C@@H]1C[C@H]2c3cc(N(C)C)ccc3O[C@H]2[C@H](CO)O1 | -1 | / | / | / | / | / | /
CN(c1ccc(OC(=O)c2ccc(-n3cncn3)c([N+](=O)[O-])c2)cc1)S(=O)(=O)c1ccccc1 | 5 | / | / | / | / | / | /
O=C(O)c1ccc(Cn2cnc3c(=O)[nH]cnc32)cc1 | 1 | / | / | / | / | / | /
S=C(NCc1cccs1)Nc1cc(Cl)cc(Cl)c1 | 23* | -17 | 1 | -11 | 31* | 4 | 20*
NC(=S)NN=C1CCSCC1 | 0 | / | / | / | / | / | /
CSc1nc2ccccc2n1CC(=O)Nc1cc(C(F)(F)F)ccc1N1CCOCC1 | 13* | 1 | 0 | -9 | 21* | 12 | 11
Cc1ccc(NC(=O)CSc2nnc(Cc3ccccc3)o2)cc1 | 0 | -6 | -3 | -5 | / | / | /
O=C(Nc1nnc(COc2ccccc2F)s1)Nc1ccccc1F | 15* | -2 | -13 | 5 | 25* | 4 | 12
COC(=O)COc1ccc(S(=O)(=O)NCc2ccccn2)cc1 | 0 | -4 | -2 | 0 | / | / | /
COC(=O)CN1C(=S)N(c2ccc(Cl)cc2)C(=O)C1CC(=O)Nc1ccc(Cl)cc1 (stereo not drawn) | 24* | 6 | -3 | -44 | 39* | 3 | 38*
Cc1c(C(=O)OCCOC(C)C)[nH]c2c1C(=O)CC(c1ccco1)C2 (stereo not drawn) | -1 | 10 | ? | 13 | / | / | /
CCN1C(=O)C(CC(=O)Nc2ccc(OC)cc2)N(CCc2ccccc2F)C1=S (stereo not drawn) | 33* | 3 | -23 | -12 | 34* | 18* | 21*
Cc1ccc(S(=O)(=O)/C(C#N)=C/c2c[nH]c3ccccc23)cc1 | 19* | 0 | -3 | -5 | 40* | -1 | 24*
O=Cc1ccc(-c2cccc([N+](=O)[O-])c2)o1 | 0 | 4 | -7 | 9 | / | / | /
CCO[C@@H]1OC(C(=O)NCc2nc3ccccc3[nH]2)=C[C@H](C2CC2)[C@H]1CCCO | 5 | -8 | -10 | 11 | / | / | /
Brc1ccc(-n2c(SCc3nc4ccccc4[nH]3)nnc2-c2ccncc2)cc1 | 27* | 1 | -25 | 6 | 42* | 1 | 16
N#Cc1ccccc1CSc1nc2ncc(Br)cc2[nH]1 | 8.3* | 4 | 4 | -4 | 37* | -5 | 17*
C=CCN(CC=C)S(=O)(=O)c1ccc(NC(=S)NC(=O)/C=C/c2ccc(C)cc2)cc1 | -1 | 17 | -4 | 0 | / | / | /
O=C(c1ccc(Br)cc1)N1CCN(c2ccccn2)CC1 | 0 | / | / | / | / | / | /
COc1cccc(-c2cnc(C(O)c3cc(F)cc(Cl)c3)[nH]2)c1 (stereo not drawn) | 20* | / | / | / | 40* | 0 | 18*
O=C(COc1ccc(Cl)cc1Cl)N/N=C/c1ccc[nH]1 | 6.6* | -6 | -1 | -3 | 36* | 1 | 27*
CCOc1ccc(OCCCCn2cnc3ccccc3c2=O)cc1 | 0 | 3 | -7 | -4 | / | / | /
O=C(COc1ccccc1)Nc1cccc(-c2nc3ccccc3[nH]2)c1 | 21* | -9 | 7 | -8 | 43* | 4 | 26*
CC(C)Cc1nnc(NC(=O)Nc2ccccc2)s1 | 16* | -4 | 7 | 4 | 32* | -4 | 11
SMILES | Tb MetRS inh | HCV core dimer | Hep lipid drop | HCV NS3 hel inh | TbMetRS confirm | Jurkat tox | TbMetRS FP orth
Cc1cc(Cl)ccc1OCc1nnc2n1CCCCC2 | 9.4* | -2 | -7 | 2 | 20* | 0 | 9
NC(=O)Nc1ccc(C(=O)OCC(=O)NC2CCCCC2)cc1 | -1 | -5 | -8 | 0 | / | / | /
Cc1ccc(C(=O)Nc2ccc3c(c2)OCCO3)cc1 | 0 | / | 10 | 0 | / | / | /
CNC(=S)NNC(=O)c1ccc(=O)n(Cc2cccc(C(F)(F)F)c2)c1 | 6.1* | 1 | 3 | -7 | 13* | -2 | 3
Fc1ccccc1CSc1nc2ncc(Br)cc2[nH]1 | 5.9* | 12 | -8 | 12 | 14* | -4 | 17*
COc1ccc(NC(=O)N(C)C[C@H]2OCCCC[C@@H](C)Oc3ccc(N(C)C)cc3C(=O)N([C@H](C)CO)C[C@@H]2C)cc1 | 0 | / | / | / | / | / | /
Cc1ncc([N+](=O)[O-])n1CC(=O)Nc1ccc(Br)cc1 | 6.1* | 1 | 1 | 8 | 14* | -6 | 0
O=S(=O)(c1ccc2nc(COc3ccc(Cl)cc3Cl)[nH]c2c1)N1CCOCC1 | 12* | 5 | / | -6 | 21* | 9 | 14
O=C(c1ccco1)N1CCN(C(=O)c2ccc(COc3ccc(Cl)cc3Cl)o2)CC1 | 5.9* | 8 | / | -13 | 16* | 2 | 13
COc1ccc(-c2ccc(-c3nc4c(c(=O)[nH]c(=O)n4Cc4ccccc4)n3C)o2)c([N+](=O)[O-])c1 | -1 | 33 | 5 | 18 | / | / | /
Cc1ccc(S(=O)(=O)N2[C@@H](CO)CO[C@H]2CC(=O)c2cccc3ccccc23)cc1 | 0 | / | / | / | / | / | /
CCCCn1c(NS(=O)(=O)c2ccccc2)c(S(=O)(=O)c2ccc(C)cc2)c2nc3ccccc3nc21 | 16* | 36 | 18 | 13 | 12* | 1 | 9
Cc1ccc2ccc(C(Nc3ccccc3)c3ccc(Cl)cc3)c(O)c2n1 (stereo not drawn) | -1 | / | / | / | / | / | /
C[C@H](CO)N1C[C@H](C)[C@@H](CN(C)Cc2ccncc2)Oc2c(NC(=O)C3CC3)cccc2C1=O | 0 | / | / | / | / | / | /
Cc1ccc(/C(N)=N/OC(=O)CCCc2ccccc2)cc1 | 0 | -5 | 14 | -2 | / | / | /
